From publication PMC9291822 (British Journal of Clinical Pharmacology, 2021)
Where “and” joins values, the source holds several entries; their conditions need not be identical. Identical values can stand only once. Entries after “also recorded” stand apart in the source; their conditions may differ. Like-named read-outs stand apart in the source and are kept apart here.

How the values were obtained:
[1] = repeated administration of 400-mg BID tablets; cited from earlier work
[2] = test system: human plasma proteins; assay: Plasma protein binding by ultrafiltration, 3 h postdose samples; type: in vitro ADME
[3] = Safety assessments and adverse events after single-dose capmatinib; type: in vivo, human; conditions: for AEs, any primary system organ class: regardless of study drug relationship
In short: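 Single oral 200 mg dose; participants confined from day −1 to day 4. Haematology, chemistry, coagulation and urinalysis at screening, baseline, days 1–2 and end of treatment; vital signs on days 1–3. Triplicate 12-lead ECGs. AEs/SAEs recorded with severity and relatedness, graded per CTCAE v4.03. Phone follow-up at 30 days post-dose.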

[4] = type: in vivo, human
In short: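 Adults aged 18–75 with hepatic impairment (Child–Pugh A/B/C, also reclassified by NCI Organ Dysfunction Working Group criteria) or normal function, matched on age, weight and sex. Overnight fast (≥10 h), single oral 200 mg (2 × 100 mg tablets), fasting ≥4 h post-dose. Plasma sampled predose to 72 h; parent and metabolite measured by validated LC-MS/MS (LLOQ ~1.00 ng/mL). Noncompartmental analysis; GM ratios vs normal with 90% CIs.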

[5] = test system: plasma protein; conditions: cited from earlier work
[6] = healthy participants, cited from earlier work
[7] = test system: MET; conditions: MET inhibitor; cited from earlier work
[8] = single oral dose 200 mg, mild, Child–Pugh A (n = 6)
[9] = single oral dose 200 mg, moderate, Child–Pugh B (n = 8)
[10] = single oral dose 200 mg, normal (n = 9)
[11] = single oral dose 200 mg, severe, Child–Pugh C (n = 6)

For `CNC(=O)c1ccc(-c2cnc3ncc(Cc4ccc5ncccc5c4)n3n2)cc1F` [capmatinib], the “steady state GM accumulation ratio” value [1] is listed as 1.4, the “bound to human plasma proteins” value ([2]; 3 hours postdose samples, across all participants) is listed as 96.7% and the “GM unbound fraction higher vs. normal group” value ([2]; severe group) is listed as ~ 44.8%. The “AEs, any primary system organ class, maximum Grade 1” value (from here on “AEs … maximum Grade 1”) ([3]; all participants (N = 31)) was 5 (16.1) n (%), the “AEs, any primary system organ class, maximum Grade 2” value (“AEs … maximum Grade 2” below) ([3]; all participants (N = 31)) was 1 (3.2) n (%) and the Diarrhoea ([3]; all participants (N = 31)) was 1 (3.2) n (%). The Dizziness ([3]; all participants (N = 31)) was 1 (3.2) n (%), the “Ear and labyrinth disorders” value ([3]; all participants (N = 31)) was 1 (3.2) n (%) and the Flatulence ([3]; all participants (N = 31)) was 1 (3.2) n (%). The Gastrointestinal disorders ([3]; all participants (N = 31)) was 3 (9.7) n (%), the “General disorders and administration site conditions” value ([3]; all participants (N = 31)) was 1 (3.2) n (%) and the Headache ([3]; all participants (N = 31)) was 2 (6.5) n (%). For the same molecule, the Hypoglycaemia ([3]; all participants (N = 31)) was 1 (3.2) n (%), the “Medical device site dermatitis” value ([3]; all participants (N = 31)) was 1 (3.2) n (%) and the “Metabolism and nutrition disorders” value ([3]; all participants (N = 31)) was 1 (3.2) n (%). The Nausea ([3]; all participants (N = 31)) was 2 (6.5) n (%), the Nervous system disorders ([3]; all participants (N = 31)) was 2 (6.5) n (%) and the Vertigo ([3]; all participants (N = 31)) was 1 (3.2) n (%). For the same molecule, the “participants with AEs suspected to be capmatinib related” value ([3]; all participants (N = 31)) was 9.7%, the “severity of AEs suspected to be capmatinib related” value ([3]; all participants (N = 31)) was “grade 1” and the “deaths and SAEs” value ([3]; during study treatment and 30-day follow-up) was “No deaths and SAEs”. The “AEs … maximum Grade 1” value ([3]; mild (n = 7)) was 2 (28.6) n (%), the “AEs … maximum Grade 2” value ([3]; mild (n = 7)) was 1 (14.3) n (%) and the Diarrhoea ([3]; mild (n = 7)) was 0 n (%). The Dizziness ([3]; mild (n = 7)) was 0 n (%), the “Ear and labyrinth disorders” value ([3]; mild (n = 7)) was 1 (14.3) n (%) and the Flatulence ([3]; mild (n = 7)) was 0 n (%). The Gastrointestinal disorders ([3]; mild (n = 7)) was 0 n (%), the “General disorders and administration site conditions” value ([3]; mild (n = 7)) was 1 (14.3) n (%) and the Headache ([3]; mild (n = 7)) was 1 (14.3) n (%). For the same molecule, the Hypoglycaemia ([3]; mild (n = 7)) was 1 (14.3) n (%), the “Medical device site dermatitis” value ([3]; mild (n = 7)) was 1 (14.3) n (%) and the “Metabolism and nutrition disorders” value ([3]; mild (n = 7)) was 1 (14.3) n (%). The Nausea ([3]; mild (n = 7)) was 0 n (%), the Nervous system disorders ([3]; mild (n = 7)) was 1 (14.3) n (%) and the Vertigo ([3]; mild (n = 7)) was 1 (14.3) n (%). The “AEs … maximum Grade 1” value ([3]; moderate (n = 8)) was 2 (25.0) n (%), the “AEs … maximum Grade 2” value ([3]; moderate (n = 8)) was 0 n (%) and the Diarrhoea ([3]; moderate (n = 8)) was 0 n (%). The Dizziness ([3]; moderate (n = 8)) was 1 (12.5) n (%), the “Ear and labyrinth disorders” value ([3]; moderate (n = 8)) was 0 n (%) and the Flatulence ([3]; moderate (n = 8)) was 0 n (%). For the same molecule, the Gastrointestinal disorders ([3]; moderate (n = 8)) was 2 (25.0) n (%), the “General disorders and administration site conditions” value ([3]; moderate (n = 8)) was 0 n (%) and the Headache ([3]; moderate (n = 8)) was 1 (12.5) n (%). For the same molecule, the Hypoglycaemia ([3]; moderate (n = 8)) was 0 n (%), the “Medical device site dermatitis” value ([3]; moderate (n = 8)) was 0 n (%) and the “Metabolism and nutrition disorders” value ([3]; moderate (n = 8)) was 0 n (%). For the same molecule, the Nausea ([3]; moderate (n = 8)) was 2 (25.0) n (%), the Nervous system disorders ([3]; moderate (n = 8)) was 1 (12.5) n (%) and the Vertigo ([3]; moderate (n = 8)) was 0 n (%). For the same molecule, the “AEs … maximum Grade 1” value ([3]; normal (n = 10)) was 0 n (%), the “AEs … maximum Grade 2” value ([3]; normal (n = 10)) was 0 n (%) and the Diarrhoea ([3]; normal (n = 10)) was 0 n (%). For the same molecule, the Dizziness ([3]; normal (n = 10)) was 0 n (%), the “Ear and labyrinth disorders” value ([3]; normal (n = 10)) was 0 n (%) and the Flatulence ([3]; normal (n = 10)) was 0 n (%). For the same molecule, the Gastrointestinal disorders ([3]; normal (n = 10)) was 0 n (%), the “General disorders and administration site conditions” value ([3]; normal (n = 10)) was 0 n (%) and the Headache ([3]; normal (n = 10)) was 0 n (%). The Hypoglycaemia ([3]; normal (n = 10)) was 0 n (%), the “Medical device site dermatitis” value ([3]; normal (n = 10)) was 0 n (%) and the “Metabolism and nutrition disorders” value ([3]; normal (n = 10)) was 0 n (%). For the same molecule, the Nausea ([3]; normal (n = 10)) was 0 n (%), the Nervous system disorders ([3]; normal (n = 10)) was 0 n (%) and the Vertigo ([3]; normal (n = 10)) was 0 n (%). For the same molecule, the “AEs, any primary system organ class” value ([3]; all participants (N = 31)) was 6 n (%) and 6 (19.4) n (%), the “AEs, any primary system organ class” value ([3]; mild (n = 7)) was 3 (42.9) n (%) and the “AEs, any primary system organ class” value ([3]; moderate (n = 8)) was 2 (25.0) n (%). The “AEs, any primary system organ class” value ([3]; normal (n = 10)) was 0 n (%), the “AEs, any primary system organ class” value ([3]; severe (n = 6)) was 1 (16.7) n (%) and the “AEs … maximum Grade 1” value ([3]; severe (n = 6)) was 1 (16.7) n (%). The “AEs … maximum Grade 2” value ([3]; severe (n = 6)) was 0 n (%), the Diarrhoea ([3]; severe (n = 6)) was 1 (16.7) n (%) and the Dizziness ([3]; severe (n = 6)) was 0 n (%). For the same molecule, the “Ear and labyrinth disorders” value ([3]; severe (n = 6)) was 0 n (%), the Flatulence ([3]; severe (n = 6)) was 1 (16.7) n (%) and the Gastrointestinal disorders ([3]; severe (n = 6)) was 1 (16.7) n (%). For the same molecule, the “General disorders and administration site conditions” value ([3]; severe (n = 6)) was 0 n (%), the Headache ([3]; severe (n = 6)) was 0 n (%) and the Hypoglycaemia ([3]; severe (n = 6)) was 0 n (%). For the same molecule, the “Medical device site dermatitis” value ([3]; severe (n = 6)) was 0 n (%), the “Metabolism and nutrition disorders” value ([3]; severe (n = 6)) was 0 n (%) and the Nausea ([3]; severe (n = 6)) was 0 n (%). The Nervous system disorders ([3]; severe (n = 6)) was 0 n (%), the Vertigo ([3]; severe (n = 6)) was 0 n (%) and the tolerability ([3]; single dose, mild, moderate, severe hepatic impairment and normal hepatic function) was “well tolerated”. For the same molecule, the “changes in chemistry parameters, QTcF or other ECG parameters” value ([3]; single oral dose 200 mg) was “No clinically relevant changes”, the “changes in haematological parameters” value ([3]; single oral dose 200 mg) was “Minimal changes” and the “increase in GM AUCinf, AUClast and Cmax vs. normal group” value ([4]; NCI classification, both mild and moderate groups) was 26–46%. The “increase in GM AUCinf vs. normal group” value ([4]; NCI classification, mild group) was 26%, the “increase in GM AUClast vs. normal group” value ([4]; NCI classification, mild group) was 27% and the “increase in GM Cmax vs. normal group” value ([4]; NCI classification, mild group) was 35%. For the same molecule, the “increase in GM Cmax vs. normal group” value ([4]; NCI classification, moderate group) was 46%, the AUC(0-inf) ([4]; human, plasma, po, 200 mg, AUCinf, GM, single oral dose 200 mg, normal (n = 9)) was 6240 ng·h/mL and the AUC(0-t) ([4]; human, plasma, po, 200 mg, AUClast, GM, single oral dose 200 mg, normal (n = 9)) was 6190 ng·h/mL. The Cmax ([4]; human, plasma, po, 200 mg, Cmax, GM, single oral dose 200 mg, normal (n = 9)) was 1740 ng/mL, the Vd/F ([4]; human, plasma, po, 200 mg, Vz/F, GM, single oral dose 200 mg, normal (n = 9)) was 483 L and the half-life ([4]; human, plasma, po, 200 mg, t½, GM, single oral dose 200 mg, normal (n = 9)) was 10.4 h. The “GM exposures vs. normal group, interim PK analysis” value ([4]; mild and moderate groups, end of stage 1) was less than 3 fold, the “GM Vz/F lower vs. normal group” value ([4]; mild group) was 32.9% and the “GM t½ shorter vs. normal group” value ([4]; mild group) was 48.4%. The “decrease in GM AUCinf vs. normal group” value ([4]; mild group) was 23.3%, the “decrease in GM Cmax vs. normal group” value ([4]; mild group) was 27.6% and the “increase in GM CL/F vs. normal group” value ([4]; mild group) was 30.6%. For the same molecule, the “decrease in GM AUCinf,u vs. normal group” value ([4]; mild group, unbound) was 19.3%, the “decrease in GM AUClast,u vs. normal group” value ([4]; mild group, unbound) was 19.6% and the “decrease in GM Cmax,u vs. normal group” value ([4]; mild group, unbound) was 23.9%. The “GM Vz/F lower vs. normal group” value ([4]; moderate group) was 39.5%, the “GM t½ shorter vs. normal group” value ([4]; moderate group) was 44.5% and the “decrease in GM AUCinf vs. normal group” value ([4]; moderate group) was 8.6%. For the same molecule, the “decrease in GM Cmax vs. normal group” value ([4]; moderate group) was 17.2%, the “increase in GM CL/F vs. normal group” value ([4]; moderate group) was 9.7% and the “GM Cmax,u, AUClast,u and AUCinf,u vs. normal group” value ([4]; moderate group, unbound) was “similar”. For the same molecule, the “GM Vz/F lower vs. normal group” value ([4]; severe group) was 53.0%, the “GM t½ shorter vs. normal group” value ([4]; severe group) was 41.5% and the “change in GM Cmax vs. normal group” value ([4]; severe group) was “remained unchanged; also recorded: remained similar”. The “decrease in GM CL/F vs. normal group” value ([4]; severe group) was 19.1%, the “increase in GM AUCinf vs. normal group” value ([4]; severe group) was 24% and the “increase in GM AUCinf,u vs. normal group” value ([4]; severe group, unbound) was 78%. For the same molecule, the “increase in GM AUClast,u vs. normal group” value ([4]; severe group, unbound) was 78%, the “increase in GM Cmax,u vs. normal group” value ([4]; severe group, unbound) was 46% and the “CL/F, GM” value [4, 8] was 41.8 L/h. For the same molecule, the “CL/F, mean (SD)” value [4, 8] was 42.6 (9.23) L/h, the “CL/F, GM” value [4, 9] was 35.1 L/h and the “CL/F, mean (SD)” value [4, 9] was 36.6 (11.4) L/h. For the same molecule, the “CL/F, GM” value [4, 10] was 32.0 L/h, the “CL/F, mean (SD)” value [4, 10] was 36.1 (19.1) L/h and the “CL/F, GM” value [4, 11] was 25.9 L/h. The “CL/F, mean (SD)” value [4, 11] was 28.2 (11.7) L/h, the “bound to plasma protein” value [5] was 96% and the tolerability ([6]; single dose of 600 mg, tablet formulation) was “tolerated”. For the same molecule, the PK dose linearity ([6]; tablets, single dose of 200–600 mg) was “linear” and the IC50 [7] was 0.6 nM.
